The text below walks through data of PMC6104147 (Journal of Pharmaceutical Analysis, 2018).

One series concerns PDE-5. The following applies: cited from earlier work.
A short description of a further series: Stock solution stability. It is filed as physicochemical. The conditions noted are these: stock solution in methanol; for Long-term stability of stock solution, time with no significant change: 5 °C. In short, it runs like this: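 Methanol stock solutions of the analyte (500 µg/mL) and its deuterated internal standard (100 µg/mL) were tested for short-term and long-term stability. Working solutions were made by dilution in methanol. Stock and working solutions were stored at 2–8 °C.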

The format of series [1] is in vivo, human. The gist of the method:
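Single oral 20 mg tablet dose, test vs reference formulation, given fasting to 24 healthy Indian subjects. The test compound was measured in plasma by LC-MS/MS with a deuterated internal standard. 200 µL plasma was extracted on Strata-X-C SPE and run on a Synergi Hydro-RP C18 column. Mobile phase was methanol:10 mM ammonium formate pH 4.0 (90:10) at 0.9 mL/min, with positive ESI MRM. Calibration range was 0.50–500 ng/mL, and non-compartmental PK was calculated.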

Series [2] in a line: Stability of tadalafil in human plasma under storage and process conditions. It is filed as in vitro ADME.
A further series can be described thus: Whole blood stability. The class given is in vitro ADME, human. The following applies: 25 °C.
The conditions of series [3]: cited from earlier work.
Setting [4] is: 20 mg oral, fasting, 24 subjects.

For `CCCc1nn(C)c2c(=O)[nH]c(-c3cc(S(=O)(=O)N4CCN(C)CC4)ccc3OCC)nc12` [sildenafil], the “Selectivity for PDE-5 over other PDE isozymes” value in the series with PDE-5 is reported as 41 times.

Consider `[2H]C([2H])([2H])N1CC(=O)N2[C@H](c3ccc4c(c3)OCO4)c3[nH]c4ccccc4c3C[C@@H]2C1=O` [TAD-d3, tadalafil-d3], for which the “Long-term stability of stock solution, time with no significant change” value in the series “Stock solution stability” is listed as “up to 10 days”. Further, in the series “Stock solution stability” (room temperature), the “Short-term stability of stock solution, time remained stable” value is on record as “up to 7 h”.

On to `CN1CC(=O)N2[C@H](c3ccc4c(c3)OCO4)c3[nH]c4ccccc4c3C[C@@H]2C1=O` [tadalafil], for which, in series [1] (setting [4]), the “Intra subject variation of AUC 0-inf” value was 11.56 % CV, the “Intra subject variation of AUC 0–168 h” value came out at 10.09 % CV and the “Intra subject variation of Cmax” value came to 9.53 % CV. Also, in series [1] (male, human, plasma, po, 20 mg), the highest level (Cmax) was 396 ng/mL, the Tmax was around 2.37 h and the half-life is 18.6 ± 2.47 h. For the same molecule, the “Ratios of mean log-transformed Cmax, AUC0–168 h and AUC0-inf and their 90% confidence intervals” value in series [1] (test vs reference, overall range, acceptance criterion 80%–125%) was 99.2% to 110.9. Further, the “Time found stable in plasma at room temperature” value in series [2] (controlled blank plasma) is “up to 12 h”. The “Time stable in extracted plasma samples, room temperature” value in series [2] (extracted plasma samples) is 12 h. The “Whole blood stability, time with no evidence of degradation” value in “Whole blood stability” is “up to 2 h”. The “Long-term stability of stock solution, time with no significant change” value in the series “Stock solution stability” is “up to 10 days”. In addition, in the series on PDE-5, the “Selectivity for PDE-5 over PDE-1–4 and PDE-7–10” value was 1000 times. In addition, in series [3], the Bioavailability entry is “approximately 80%” and the “Fraction of the metabolized drug excreted in the urine” value is “one third”.
